Data taken from ChEMBL document CHEMBL4823270, “A first-in-class anticancer dual HDAC2/FAK inhibitors bearing hydroxamates/benzamides capped by pyridinyl-1,2,4-triazoles” (Eur J Med Chem, 2021).
The source made the active and inactive calls. The rule behind the calls is not given here.

Experiments:
A498 [1] = assay: Induction of apoptosis in human A498 cells at 0.75 to 1.5 uM measured after 24 hrs by Annexin-V/propidium iodide staining based flow cytometry relative to control; format: functional; settings: dose 0.75-1.5 µM
Summary of the method: (§1)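 Cells in supplemented medium with 10% FBS at 37 °C, 5% CO2, exposed to 0.75 or 1.5 μM compound, or DMSO as negative control, for 24 h. Apoptosis assessed by annexin V/PI staining per kit instructions, then flow cytometry; apoptotic cell percentage quantified against control.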

Focal adhesion kinase 1 [2] = target: T1, Focal adhesion kinase 1 (Homo sapiens, UniProt Q05397); assay: Inhibition of FAK in human A498 cells assessed as reduction in FAK phosphorylation pretreated for 12 weeks followed by treatment for last 24 hrs by Western blot analysis; format: cell-based; settings: time 85.0 day
CAKI-1 [3] = assay: Induction of apoptosis in human CAKI-1 cells at 1.5 uM measured after 24 hrs by Annexin-V/propidium iodide staining based flow cytometry relative to control; format: functional; summary of the method: as §1
CAKI-1 [4] = assay: Induction of cell cycle arrest in human CAKI-1 cells assessed as decrease in cell population at G1 phase at 1.5 uM incubated for 24 hrs by propidium iodide based flow cytometry analysis; format: functional
Summary of the method: (§2)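 Cells at 1 × 10^5/mL treated with 0.75 or 1.5 μM compound or DMSO (negative control) for 24 h, harvested and washed in PBS. Fixed by dropwise ice-cold 80% ethanol with vortexing, held overnight, washed twice, PI-stained 20 min in the dark. Phase distribution read by flow cytometry.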

K562 = assay: Growth inhibition of human K562 cells at 10 uM incubated for 24 hrs by MTT assay relative to control; format: functional; settings: read-out: GI
Summary of the method: (§3)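 Cells seeded at 1 × 10^4 per well, cultured overnight, then exposed to 10 μM compound or DMSO (negative control) for 24 h. After a PBS wash, MTT (2 mg/ml) was added for 4 h at 37°C and formazan dissolved in DMSO. OD read at 570 nm. Growth inhibition = 1 − (OD treated/OD control); at least three independent experiments.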

A498 [5] = assay: Induction of cell cycle arrest in human A498 cells assessed as accumulation at G2/M phase incubated for 24 hrs by propidium iodide based flow cytometry analysis (reference value: 18 %); format: functional; summary of the method: as §2
A498 [6] = assay: Induction of cell cycle arrest in human A498 cells assessed as decrease in cell population at G1 phase at 1.5 uM incubated for 24 hrs by propidium iodide based flow cytometry analysis; format: functional; summary of the method: as §2
Focal adhesion kinase 1 [7] = target: T1, Focal adhesion kinase 1; assay: Inhibition of FAK in human A498 cells assessed as reduction in FAK phosphorylation by Western blot analysis; format: cell-based
Summary of the method: (§4)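 40 μg protein (Bradford) resolved by SDS-PAGE, transferred to PVDF, blocked 1 h in milk or BSA. Primary antibody overnight, HRP secondary 1 h, ECL detection; β-actin as loading control.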

Focal adhesion kinase 1 [8] = target: T1, Focal adhesion kinase 1; assay: Inhibition of FAK in human CAKI-1 cells assessed as reduction in FAK phosphorylation by Western blot analysis; format: cell-based; summary of the method: as §4
HT-29 = assay: Growth inhibition of human HT-29 cells at 10 uM incubated for 24 hrs by MTT assay relative to control; format: functional; settings: read-out: GI; summary of the method: as §3
Histone deacetylase 2 [9] = target: T2, Histone deacetylase 2 (Homo sapiens, UniProt Q92769); assay: Inhibition of HDAC2 in human A498 cells assessed as reduction in HDAC2 expression by Western blot analysis; format: cell-based; summary of the method: as §4
Histone deacetylase 2 [10] = target: T2, Histone deacetylase 2; assay: Inhibition of HDAC2 in human A498 cells assessed as reduction in HDAC2 expression pretreated for 12 weeks followed by treatment for last 24 hrs by Western blot analysis; format: cell-based; settings: time 85.0 day
A498 [11] = assay: Induction of apoptosis in human A498 cells assessed as activation of caspase-3 measured after 24 hrs by ELISA relative to control; format: functional
Summary of the method: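 A-498 lysates were assayed for active caspase-3 protein by ELISA. Samples or standards were incubated 2 h at room temperature, then caspase-3 (active) detection antibody for 1 h, anti-rabbit IgG-HRP for 30 min, and chromogen for 30 min. After the stop solution, the plate was read and values were taken from a fitted standard curve in pg/ml versus a negative control.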

CAKI-1 [12] = assay: Growth inhibition of human CAKI-1 cells at 10 uM incubated for 24 hrs by MTT assay relative to control; format: functional; settings: read-out: GI; summary of the method: as §3
Histone deacetylase 3 = Histone deacetylase 3 (Homo sapiens, UniProt O15379); assay: Inhibition of human full-length recombinant HDAC3 preincubated for 5 mins followed by HDAC substrate addition and further incubated for 45 mins by fluorescence microplate reader assay
Sequence of Histone deacetylase 3 (O15379 whole entry): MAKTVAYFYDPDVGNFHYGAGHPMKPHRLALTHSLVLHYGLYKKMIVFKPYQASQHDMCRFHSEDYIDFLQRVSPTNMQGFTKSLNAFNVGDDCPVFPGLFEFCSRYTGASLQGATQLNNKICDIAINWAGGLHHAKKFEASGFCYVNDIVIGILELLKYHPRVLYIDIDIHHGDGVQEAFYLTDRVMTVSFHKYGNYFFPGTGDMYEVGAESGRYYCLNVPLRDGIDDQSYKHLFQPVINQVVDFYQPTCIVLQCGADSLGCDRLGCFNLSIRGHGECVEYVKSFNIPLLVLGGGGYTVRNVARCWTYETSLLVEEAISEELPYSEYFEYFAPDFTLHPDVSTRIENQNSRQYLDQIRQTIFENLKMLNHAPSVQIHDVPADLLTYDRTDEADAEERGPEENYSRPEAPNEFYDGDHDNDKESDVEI

T1 sequence (Q05397 2-1052 limits assumed): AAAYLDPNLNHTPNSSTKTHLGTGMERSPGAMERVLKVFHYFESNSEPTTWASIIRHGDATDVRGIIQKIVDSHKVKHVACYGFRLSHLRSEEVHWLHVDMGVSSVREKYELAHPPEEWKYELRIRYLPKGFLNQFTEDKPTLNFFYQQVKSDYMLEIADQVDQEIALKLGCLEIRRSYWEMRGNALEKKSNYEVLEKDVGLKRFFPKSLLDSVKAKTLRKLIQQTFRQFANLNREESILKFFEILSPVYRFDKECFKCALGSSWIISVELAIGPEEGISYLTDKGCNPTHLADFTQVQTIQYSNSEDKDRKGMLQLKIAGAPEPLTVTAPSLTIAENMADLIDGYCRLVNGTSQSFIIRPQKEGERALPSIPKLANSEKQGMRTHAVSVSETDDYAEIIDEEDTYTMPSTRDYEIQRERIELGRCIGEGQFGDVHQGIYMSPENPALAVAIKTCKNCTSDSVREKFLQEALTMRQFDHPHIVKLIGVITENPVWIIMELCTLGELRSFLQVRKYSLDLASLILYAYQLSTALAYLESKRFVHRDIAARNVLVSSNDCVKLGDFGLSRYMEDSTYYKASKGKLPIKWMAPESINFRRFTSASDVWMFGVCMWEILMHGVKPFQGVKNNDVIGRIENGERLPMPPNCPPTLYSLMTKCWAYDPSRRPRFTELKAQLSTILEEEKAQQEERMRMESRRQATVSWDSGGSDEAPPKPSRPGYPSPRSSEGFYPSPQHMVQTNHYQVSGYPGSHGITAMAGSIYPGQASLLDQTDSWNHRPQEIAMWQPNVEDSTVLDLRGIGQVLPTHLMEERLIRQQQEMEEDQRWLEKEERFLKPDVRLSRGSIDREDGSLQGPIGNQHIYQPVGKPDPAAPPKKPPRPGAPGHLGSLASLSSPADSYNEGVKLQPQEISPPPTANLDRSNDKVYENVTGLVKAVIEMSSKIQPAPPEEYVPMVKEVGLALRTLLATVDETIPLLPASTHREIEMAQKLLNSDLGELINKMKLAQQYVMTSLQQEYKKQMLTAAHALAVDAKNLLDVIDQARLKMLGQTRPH
T2 sequence (Q92769 whole entry): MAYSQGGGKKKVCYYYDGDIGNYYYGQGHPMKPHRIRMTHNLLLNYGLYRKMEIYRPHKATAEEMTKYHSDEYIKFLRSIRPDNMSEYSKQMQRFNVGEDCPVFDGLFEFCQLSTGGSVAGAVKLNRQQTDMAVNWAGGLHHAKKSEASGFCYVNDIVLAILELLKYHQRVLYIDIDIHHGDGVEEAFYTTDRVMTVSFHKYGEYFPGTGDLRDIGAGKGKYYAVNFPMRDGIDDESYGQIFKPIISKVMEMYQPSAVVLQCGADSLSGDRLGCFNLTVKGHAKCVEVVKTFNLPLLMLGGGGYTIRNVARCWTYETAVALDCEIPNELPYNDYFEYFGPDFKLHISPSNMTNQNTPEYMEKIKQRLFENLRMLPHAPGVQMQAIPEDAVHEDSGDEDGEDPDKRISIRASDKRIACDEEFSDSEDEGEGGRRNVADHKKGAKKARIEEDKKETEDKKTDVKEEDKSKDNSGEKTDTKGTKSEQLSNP

## Cn1c(SCCCCCC(=O)NO)nnc1-c1ccncc1
A498 [1]
  Activity: 50%
Focal adhesion kinase 1 [2]
  inhibition: Active
CAKI-1 [3]
  Activity: 37%
CAKI-1 [4]
  Activity: Active
K562
  inhibition of growth at 10 µM: 40.1%
A498 [5]
  Activity: 65%
A498 [6]
  Activity: Active
Focal adhesion kinase 1 [7]
  inhibition: Active
Focal adhesion kinase 1 [8]
  inhibition: Active
HT-29
  inhibition of growth at 10 µM: 68.3%
Histone deacetylase 2 [9]
  inhibition: Active
Histone deacetylase 2 [10]
  inhibition: Active
A498 [11]
  fold change (FC): 11
CAKI-1 [12]
  inhibition of growth at 10 µM: 98.1%
Histone deacetylase 3
  IC50: 3.41 µM
